Data set [1] can be described thus: melting temperature; fluorescence melt of hairpins on a sequencing array, two-state fit, raised by 9.35 °C to match UV melts. As to conditions: sodium 0.088 M. The method, boiled down:
(§1)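 Melting temperature and folding enthalpy were derived from bootstrapped two-state fits. The fitted temperatures were raised by 9.35 °C to agree with UV melts, and four replicates were combined by inverse variance. The underlying data were Cy3 fluorescence images of library hairpins, with annealed Cy3 and quencher oligos, on a sequenced MiSeq flow cell in 50 mM Na-HEPES pH 8.0, 25 mM NaCl, taken in 2.5 °C steps up to 60 °C, normalised to pre-quench Cy3 and to control constructs.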

Data set [2] is described as follows: folding enthalpy; higher = less favourable; fluorescence melt of hairpins on a sequencing array, two-state fit. The settings on record: sodium 0.088 M. Put shortly: as §1

Our source for the Tm and folding enthalpy values is the array DNA melting data of Ke et al. (doi:10.1101/2024.01.08.574731).

In the case of GATCCTTCCCAGGATC ((((((....)))))), the Tm in data set [1] was 52 °C. The folding enthalpy in data set [2] is -36.9 kcal/mol.
With GATCCTTCGGAGGATC ((((((....)))))), in data set [1], the Tm was determined as 52.3 °C. Also, the folding enthalpy in data set [2] was -38.2 kcal/mol.
The corresponding values for GATCCTTGCAAGGATC ((((((....)))))) are 55.4 °C and -41 kcal/mol.
The corresponding values for GATCCTTGCTAGGATC ((((((....)))))) are 53.7 °C and -35.7 kcal/mol.
In the case of GATCCTTGGAAGGATC ((((((....)))))), the Tm in data set [1] was determined as 52.2 °C. Also, in data set [2], the folding enthalpy is -32.1 kcal/mol.
For GATCCTTGTAAGGATC ((((((....)))))), the Tm in data set [1] stood at 55.6 °C. The folding enthalpy in data set [2] was -42.3 kcal/mol.
Consider GATCCTTTCCAGGATC ((((((....)))))), for which, in data set [1], the Tm came out at 51.7 °C. Moreover, in data set [2], the folding enthalpy was -46.1 kcal/mol.
As to GATCCTTTCGAGGATC ((((((....)))))), the Tm in data set [1] came out at 53.8 °C. Moreover, the folding enthalpy in data set [2] is -38.7 kcal/mol.
As for GATCCTTTGCAGGATC ((((((....)))))), the Tm in data set [1] came out at 52 °C. Moreover, the folding enthalpy in data set [2] was -30.6 kcal/mol.
Take GATCGAAAACTCGATC ((((((....)))))): the Tm in data set [1] was determined as 47.2 °C. Besides, the folding enthalpy in data set [2] is -30.3 kcal/mol.
The corresponding values for GATCGAAAATTCGATC ((((((....)))))) are 50 °C and -33.9 kcal/mol.
In the case of GATCGAAACTCGATC ((((((...)))))), in data set [1], the Tm came out at 50.2 °C. In data set [2], the folding enthalpy is -30.4 kcal/mol.
For GATCGAAACTTCGATC ((((((....)))))), the Tm in data set [1] came to 53.5 °C. For the same sequence, the folding enthalpy in data set [2] was -33.9 kcal/mol.
Regarding GATCGAAATTTCGATC ((((((....)))))), the Tm in data set [1] is 53.7 °C. In data set [2], the folding enthalpy is -41.2 kcal/mol.
Consider GATCGAACCATCGATC ((((((....)))))), for which the Tm in data set [1] amounted to 50.4 °C. For the same sequence, the folding enthalpy in data set [2] was -41.6 kcal/mol.
For GATCGAACCGTCGATC ((((((....)))))), in data set [1], the Tm is 49.5 °C. In addition, the folding enthalpy in data set [2] is -37 kcal/mol.
The corresponding values for GATCGAACTATCGATC ((((((....)))))) are 50.3 °C and -43.8 kcal/mol.
For the sequence GATCGAACTCTCGATC ((((((....)))))), the Tm in data set [1] is 49.7 °C. The folding enthalpy in data set [2] is -35.6 kcal/mol.
Taken in the same sequence, the figures for GATCGAAGCATCGATC ((((((....)))))) were 51.2 °C and -35.8 kcal/mol.
GATCGAATAGTCGATC ((((((....)))))): the Tm in data set [1] turned out to be 48.8 °C. The folding enthalpy in data set [2] is -34.8 kcal/mol.
Consider GATCGAATCCTCGATC ((((((....)))))), for which the Tm in data set [1] turned out to be 50.6 °C. In addition, the folding enthalpy in data set [2] is -41.1 kcal/mol.
Taken in the same sequence, the figures for GATCGAATCTCGATC ((((((...)))))) were 51 °C and -38.2 kcal/mol.
As to GATCGACAACTCGATC ((((((....)))))), in data set [1], the Tm was 48.5 °C. Also, in data set [2], the folding enthalpy was -33.8 kcal/mol.
As for GATCGACAATTCGATC ((((((....)))))), the Tm in data set [1] was determined as 49.2 °C. The folding enthalpy in data set [2] is -42.5 kcal/mol.
As for GATCGACACATCGATC ((((((....)))))), in data set [1], the Tm came to 52.4 °C. The folding enthalpy in data set [2] was -38.5 kcal/mol.
As to GATCGACACCTCGATC ((((((....)))))), the Tm in data set [1] was 52.5 °C. Besides, the folding enthalpy in data set [2] is -44.7 kcal/mol.
The corresponding values for GATCGACAGTCGATC ((((((...)))))) are 49.8 °C and -40.4 kcal/mol.
Taken in the same sequence, the figures for GATCGACAGTTCGATC ((((((....)))))) were 49.2 °C and -44.4 kcal/mol.
Taken in the same sequence, the figures for GATCGACCATCGATC ((((((...)))))) were 49.6 °C and -32.2 kcal/mol.
With GATCGACCATTCGATC ((((((....)))))), in data set [1], the Tm came out at 50.1 °C. Besides, in data set [2], the folding enthalpy is -39.6 kcal/mol.
Take GATCGACCCTCGATC ((((((...)))))): the Tm in data set [1] was found to be 51.7 °C. Also, the folding enthalpy in data set [2] is -39.1 kcal/mol.
In the case of GATCGACCCTTCGATC ((((((....)))))), the Tm in data set [1] was determined as 53.4 °C. The folding enthalpy in data set [2] is -45.1 kcal/mol.
The corresponding values for GATCGACGAAAGTCATC (((.(((....)))))) are 33.1 °C and -12.7 kcal/mol.
In the case of GATCGACGACTCGATC ((((((....)))))), in data set [1], the Tm stood at 48.7 °C. The folding enthalpy in data set [2] is -36.3 kcal/mol.
Turning to GATCGACGCGTCGATC ((((((....)))))), the Tm in data set [1] was found to be 68.2 °C. In data set [2], the folding enthalpy was -52.3 kcal/mol.
Regarding GATCGACGCTTCGATC ((((((....)))))), in data set [1], the Tm worked out at 53.3 °C. For the same sequence, in data set [2], the folding enthalpy is -40.6 kcal/mol.
Taken in the same sequence, the figures for GATCGACGGATCGATC ((((((....)))))) were 51.1 °C and -29 kcal/mol.
Consider GATCGACGGTCGATC ((((((...)))))), for which the Tm in data set [1] was determined as 51.2 °C. For the same sequence, in data set [2], the folding enthalpy was -43.7 kcal/mol.
